Measured values from ChEMBL document CHEMBL4414622, “Synthesis, Purification, and Selective β2-AR Agonist and Bronchodilatory Effects of Catecholic Tetrahydroisoquinolines from Portulaca oleracea” (J Nat Prod, 2019).
The source made the active and inactive calls. No cut-off for these calls is given here.

Experiments:
[1] = biological target: Beta-1 adrenergic receptor (Homo sapiens) (UniProt P08588); assay: Agonist activity at human beta1 adrenergic receptor expressed in CHOK1 cells co-expressing Galpha15 assessed as increase in calcium influx by measuring fluorescence intensity at 100 uM by FLIPR assay relative to epinephrine; type: functional, cell-based
Sequence of Beta-1 adrenergic receptor (Homo sapiens) (P08588 whole entry, looked up): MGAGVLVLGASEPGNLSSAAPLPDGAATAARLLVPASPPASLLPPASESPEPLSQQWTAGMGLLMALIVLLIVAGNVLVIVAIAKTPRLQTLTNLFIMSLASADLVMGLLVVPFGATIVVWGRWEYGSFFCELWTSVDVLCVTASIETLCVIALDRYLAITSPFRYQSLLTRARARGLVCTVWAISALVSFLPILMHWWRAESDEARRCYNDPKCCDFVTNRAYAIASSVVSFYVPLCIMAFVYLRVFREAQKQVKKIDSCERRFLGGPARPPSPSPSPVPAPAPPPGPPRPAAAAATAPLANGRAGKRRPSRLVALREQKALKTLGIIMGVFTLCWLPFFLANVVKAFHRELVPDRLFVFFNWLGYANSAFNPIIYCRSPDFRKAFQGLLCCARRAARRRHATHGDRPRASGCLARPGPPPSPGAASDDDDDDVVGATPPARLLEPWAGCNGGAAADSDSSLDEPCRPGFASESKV
Method in brief: (§1)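 Stably transfected CHO-K1/Gα15 lines (ADRB1, ADRB2 or ADRA1B) grown in Ham's F12 with 10% FBS, Zeocin and Hygromycin B at 37 °C. Seeded 1.5 × 10⁴ cells/well, 18 h, then Calcium 4 dye 1 h at 37 °C and 15 min room temperature. Compound (100 μM) added at 21 s of a 120 s FLIPR Tetra read. Stocks were 100 mM in DMSO, diluted in HBSS/20 mM HEPES pH 7.4. n = 4.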

[2] = biological target: T1, Alpha-1B adrenergic receptor (Homo sapiens) (UniProt P35368); assay: Agonist activity at human alpha1 beta adrenergic receptor expressed in CHOK1 cells co-expressing Galpha15 assessed as increase in calcium influx by measuring fluorescence intensity at 100 uM by FLIPR assay relative to epinephrine; type: functional, cell-based; method in brief: as §1
T1 sequence (whole entry): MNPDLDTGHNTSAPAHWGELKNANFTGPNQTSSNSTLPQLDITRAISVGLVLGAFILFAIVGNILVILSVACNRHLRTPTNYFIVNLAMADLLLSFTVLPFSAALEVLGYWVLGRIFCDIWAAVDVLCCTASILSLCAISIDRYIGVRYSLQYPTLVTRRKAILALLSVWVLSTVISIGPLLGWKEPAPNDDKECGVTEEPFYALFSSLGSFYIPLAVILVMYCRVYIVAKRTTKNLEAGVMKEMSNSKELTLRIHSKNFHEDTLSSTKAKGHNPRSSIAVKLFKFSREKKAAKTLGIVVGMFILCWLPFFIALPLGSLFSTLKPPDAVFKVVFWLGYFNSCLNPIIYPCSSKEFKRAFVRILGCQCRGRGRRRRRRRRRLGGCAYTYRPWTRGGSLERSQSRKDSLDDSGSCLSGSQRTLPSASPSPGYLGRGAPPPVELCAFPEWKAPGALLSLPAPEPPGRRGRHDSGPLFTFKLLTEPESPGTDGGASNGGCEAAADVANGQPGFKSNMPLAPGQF

[3] = biological target: Beta-2 adrenergic receptor (Homo sapiens) (UniProt P07550); assay: Agonist activity at human beta2 adrenergic receptor expressed in CHOK1 cells co-expressing Galpha15 assessed as increase in calcium influx by measuring fluorescence intensity at 100 uM by FLIPR assay relative to isoproterenol; type: functional, cell-based; method in brief: as §1
Sequence of Beta-2 adrenergic receptor (Homo sapiens) (P07550 whole entry, looked up): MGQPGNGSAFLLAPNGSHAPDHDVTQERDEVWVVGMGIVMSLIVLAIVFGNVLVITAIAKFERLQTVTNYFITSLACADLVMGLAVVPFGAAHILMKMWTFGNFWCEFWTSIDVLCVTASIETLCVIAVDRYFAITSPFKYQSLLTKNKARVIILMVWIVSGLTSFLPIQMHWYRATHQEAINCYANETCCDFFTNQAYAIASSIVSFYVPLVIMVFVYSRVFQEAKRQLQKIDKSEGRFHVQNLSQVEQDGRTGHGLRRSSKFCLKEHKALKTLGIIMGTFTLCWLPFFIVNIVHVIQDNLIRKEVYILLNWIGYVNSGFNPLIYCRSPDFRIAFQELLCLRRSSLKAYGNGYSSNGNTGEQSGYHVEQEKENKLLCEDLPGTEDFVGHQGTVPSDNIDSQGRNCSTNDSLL

[4] = biological target: Beta-2 adrenergic receptor (Cavia porcellus, UniProt Q8K4Z4); assay: Agonist activity at beta2 adrenergic receptor in guinea pig tracheal smooth muscle assessed as inhibition of histamine-induced tracheal smooth muscle contraction by measuring spasmolysis in absence of beta adrenergic receptor antagonist propranolol
Sequence of Beta-2 adrenergic receptor (Q8K4Z4 whole entry): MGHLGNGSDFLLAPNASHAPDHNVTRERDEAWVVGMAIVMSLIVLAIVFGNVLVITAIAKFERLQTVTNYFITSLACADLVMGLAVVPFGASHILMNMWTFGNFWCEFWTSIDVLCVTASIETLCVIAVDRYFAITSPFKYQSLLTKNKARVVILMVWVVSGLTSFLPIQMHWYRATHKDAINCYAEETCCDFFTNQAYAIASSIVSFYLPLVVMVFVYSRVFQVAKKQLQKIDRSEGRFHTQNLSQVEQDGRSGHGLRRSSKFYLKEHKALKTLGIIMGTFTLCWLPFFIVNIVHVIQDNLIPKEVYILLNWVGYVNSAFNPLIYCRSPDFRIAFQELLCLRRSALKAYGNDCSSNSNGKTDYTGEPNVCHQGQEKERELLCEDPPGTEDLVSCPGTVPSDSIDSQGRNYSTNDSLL

[5] = biological target: Beta-2 adrenergic receptor (Cavia porcellus) (UniProt Q8K4Z4); assay: Agonist activity at beta2 adrenergic receptor in guinea pig tracheal smooth muscle assessed as inhibition of histamine-induced tracheal smooth muscle contraction by measuring spasmolysis preincubated for 15 mins in presence of beta adrenergic receptor antagonist propranolol followed by histamine addition
Sequence of Beta-2 adrenergic receptor (Cavia porcellus) (Q8K4Z4 whole entry, looked up): as the sequence (Q8K4Z4 whole entry) above

Compound | Activity [1] | Activity [2] [%] | Activity [3] | EC50 [4] [nM] | inhibition [5]
Oc1cc2c(cc1O)C(c1ccco1)=NCC2 | 73.5% | 13.4 |  |  | 
CC1NCCc2cc(O)c(O)cc21 (stereo unspecified) | -11.4% | 22.1 | 2.91% |  | 
OCc1ccc(C2=NCCc3cc(O)c(O)cc32)o1 | -10.4% | 13.7 |  |  | 
CC1=NCCc2cc(O)c(O)cc21 | -6.31% | 15.9 |  |  | 
Oc1cccc(C2NCCc3cc(O)c(O)cc32)c1 (stereo unspecified) | inactive | 14.5 | inactive |  | 
COc1ccccc1C1NCCc2cc(O)c(O)cc21 (stereo unspecified) | inactive | 36.3 | inactive |  | 
Oc1cc2c(cc1O)CCN=C2 | -6.22% | 24.2 |  |  | 
CC(C)C[C@H]1NCCc2cc(O)c(O)cc21 | inactive | 20.5 |  |  | 
Oc1cc2c(cc1O)[C@@H](Cc1ccccc1)NCC2 | 80.3% | 6.1 |  |  | 
Oc1cc2c(cc1O)C(c1cccc3ccccc13)NCC2 (stereo unspecified) | inactive | 43.8 | inactive |  | 
COc1ccc(C2NCCc3cc(O)c(O)cc32)cc1 (stereo unspecified) | inactive | 18.5 | inactive |  | 
Oc1cc2c(cc1O)C(Cc1ccccc1)NCC2 (stereo unspecified) | 99.9% | 39.4 | 44.7% | 800 | Dose-dependent effect
CC(C)CC1NCCc2cc(O)c(O)cc21 (stereo unspecified) | inactive | 7.7 | 64.5% | 2800 | Dose-dependent effect
OCc1ccc(C2NCCc3cc(O)c(O)cc32)o1 (stereo unspecified) | -20.3% | 22.3 | -11.1% |  | 
C[C@@H]1NCCc2cc(O)c(O)cc21 | -9.5% | 19.2 |  |  | 
COc1cc(C2NCCc3cc(O)c(O)cc32)ccc1O (stereo unspecified) | inactive | 11.8 | inactive |  | 
Oc1cc2c(cc1O)C(c1ccco1)NCC2 (stereo unspecified) | -35.3% | 15.6 | -9.23% |  | 
Oc1ccc(C2NCCc3cc(O)c(O)cc32)cc1O (stereo unspecified) | inactive | 16.6 | inactive |  | 
Oc1ccc(C2NCCc3cc(O)c(O)cc32)cc1 (stereo unspecified) | inactive | 31.9 | inactive |  | 
COc1cc(C2NCCc3cc(O)c(O)cc32)cc(OC)c1OC (stereo unspecified) | inactive | 20.5 | inactive |  | 
CC(C)NCC(O)c1ccc(O)c(O)c1 (stereo unspecified) [ISOPROTERENOL] |  |  |  | 7.9 | 
Oc1cc2c(cc1O)C(c1ccccc1)NCC2 (stereo unspecified) | inactive | 51.5 | inactive |  | 
